This passage reports Activity results from ChEMBL document CHEMBL1149813, “Synthesis of 6-amino-1,4-dihydropyridines that prevent calcium overload and neuronal death” (2008).

Assay [1] has as its system SH-SY5Y. Nature of the assay: Blockade of high K+-induced increase in calcium uptake in human SH-SY5Y cells at 0.3 uM relative to control. The format is functional.
The subject of assay [2] is SH-SY5Y. Nature of the assay: Neuroprotective activity against human SH-SY5Y cells assessed as reduction in K+-induced LDH release at 0.3 uM relative to control. The class given is functional. Set-up: scale not given: the % may be the effect or the level left. The gist of the method: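 SH-SY5Y neuroblastoma cells maintained in DMEM with 10% FCS at 37 °C in 5% CO2, used at passages 3–16. Cells treated before confluence in serum-free DMEM. Cell death from Ca2+ overload induced by 70 mM K+, read as LDH release. Compounds tested at 0.3 (unit as printed); nimodipine as reference. Means ± SEM, at least three cultures in quadruplicate.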
In general terms: LDH in the medium is a marker of cell lysis.

Assay [3] relates to SH-SY5Y. Briefly: Neuroprotective activity against calcium overload-induced cell death in human SH-SY5Y cells at 0.3 uM in presence of K+ relative to control. The class given is functional. The essentials:
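SH-SY5Y cells (passages 3–16 after thawing) were grown in DMEM with 10% FCS, glutamine and penicillin/streptomycin at 37 °C in 5% CO2. They were treated with compound before confluence in serum-free DMEM and challenged with 70 mM K+. Read-out was the reduction in the increase of LDH released, relative to a drug-free control. Means ± SEM from at least three cultures in quadruplicate.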

Assay [4] concerns SH-SY5Y. Briefly: Neuroprotective activity against human SH-SY5Y cells assessed as reduction in H2O2-induced LDH release at 0.3 uM relative to control. Set-up: scale not given: the % may be the effect or the level left. The class given is functional.
In assay [5] the test system is SH-SY5Y. Briefly: Neuroprotective activity against free radical-induced cell death in human SH-SY5Y cells at 0.3 uM in presence of H2O2 relative to control.

For the molecule `CCOC(=O)C1=C(C)NC(N)=C(C#N)C1c1ccncc1` (stereo not given), the Activity was found to be 32.6% in assay [1]; 70.5% in assay [2]; 43.3% in assay [3]; 66.7% in assay [4]; 46.7% in assay [5].

As for `Cc1ccc(C2C(C#N)=C(N)NC3=C2C(=O)CC(C)(C)C3)cc1` (stereo not given), the Activity came to 28.6% in assay [1]; 68.4% in assay [2]; 44.4% in assay [3]; 88.6% in assay [4]; 14.9% in assay [5].

As to `CC1(C)CC(=O)C2=C(C1)NC(N)=C(C#N)C2c1ccncc1` (stereo not given), the Activity in assay [1] is given as 50.4%; in assay [2], 71.4%; in assay [3], 39.5%; in assay [4] it was 77.7%; in assay [5], 29.1%.

In the case of `COc1ccc(C2C(C#N)=C(N)NC3=C2C(=O)CC(C)(C)C3)cc1` (stereo not given), the Activity worked out at 12.6% in assay [1]; 69.3% in assay [2]; 43.2% in assay [3]; 77.8% in assay [4]; 29% in assay [5].

Consider `CC1(C)CC(=O)C2=C(C1)NC(N)=C(C#N)C2c1ccc(F)cc1` (stereo not given), for which the Activity came to 63.9% in assay [1]; 69.9% in assay [2]; 42.3% in assay [3]; 75.4% in assay [4]; 32.4% in assay [5].

Regarding `CCOC(=O)C1=C(C)NC(N)=C(C#N)C1c1ccc(OC)c(OC)c1` (stereo not given), the Activity turned out to be 21.8% in assay [1]; 80.5% in assay [2]; 31.2% in assay [3]; 70.2% in assay [4]; 40.8% in assay [5].

For `CC1(C)CC(=O)C2=C(C1)NC(N)=C(C#N)C2c1ccccc1` (stereo not given), the Activity in assay [1] is on record as 20.8%; in assay [2], 61.2%; in assay [3] it was 54.7%; in assay [4] it was 84.2%; in assay [5], 20.6%.

For `CCOC(=O)C1=C(C)NC(N)=C(C#N)C1c1ccc([N+](=O)[O-])cc1` (stereo not given), the Activity in assay [1] was determined as 17.6%; in assay [2], 68.9%; in assay [3], 45.7%; in assay [4], 83.4%; in assay [5] it was 23.1%.

As for `CCOC(=O)C1=C(C)NC(N)=C(C#N)C1c1ccccc1OC` (stereo not given), the Activity in assay [1] is reported as 24.3%; in assay [2], 78.2%; in assay [3] it was 31.5%; in assay [4], 88.4%; in assay [5], 15%.

Turning to `CCOC(=O)C1=C(C)NC(N)=C(C#N)C1c1cccc(OC)c1` (stereo not given), the Activity in assay [1] came to 25%; in assay [2], 77.9%; in assay [3], 32.1%; in assay [4] it was 86.1%; in assay [5], 27.7%.

On to `CCOC(=O)C1=C(C)NC(N)=C(C#N)C1c1cccc([N+](=O)[O-])c1` (stereo not given), for which the Activity in assay [1] was 27.8%; in assay [2] it was 79.4%; in assay [3], 30.3%; in assay [4], 84.5%; in assay [5], 21.2%.

As for `CCOC(=O)C1=C(C)NC(N)=C(C#N)C1c1ccccc1` (stereo not given), the Activity turned out to be 34.03% in assay [1]; 76.26% in assay [2]; 34.1% in assay [3]; 86.7% in assay [4]; 17.3% in assay [5].

`CCOC(=O)C1=C(C)NC(N)=C(C#N)C1c1ccc(F)cc1` (stereo not given): the Activity in assay [1] turned out to be 7.2%; in assay [2], 72.8%; in assay [3], 39.8%; in assay [4] it was 82.2%; in assay [5] it was 24.7%.

On to `CCOC(=O)C1=C(C)NC(N)=C(C#N)C1c1ccccc1C(F)(F)F` (stereo not given), for which the Activity in assay [1] stood at 30.4%; in assay [2] it was 72.11%; in assay [3], 40.2%; in assay [4], 78.6%; in assay [5], 28.2%.

In the case of `CCOC(=O)C1=C(C)NC(N)=C(C#N)C1c1cccnc1` (stereo not given), the Activity worked out at 14.1% in assay [1]; 70.5% in assay [2]; 43.4% in assay [3]; 84.5% in assay [4]; 21.2% in assay [5].

As to `CCOC(=O)C1=C(C)NC(N)=C(C#N)C1c1ccc(-c2ccccc2)cc1` (stereo not given), the Activity in assay [1] came out at 23.9%; in assay [2], 90.9%; in assay [3], 12.9%; in assay [4], 80.3%; in assay [5], 26.2%.

`CCOC(=O)C1=C(C)NC(N)=C(C#N)C1c1ccc(OC)cc1` (stereo not given): the Activity in assay [1] is 11.8%; in assay [2], 89.9%; in assay [3], 14.4%; in assay [4], 77.7%; in assay [5] it was 31.3%.

In the case of `CCOC(=O)C1=C(C)NC(N)=C(C#N)C1c1ccc(C)cc1` (stereo not given), the Activity amounted to 16.9% in assay [1]; 72.3% in assay [2]; 40.8% in assay [3]; 69.7% in assay [4]; 42.4% in assay [5].

For `CCOC(=O)C1=C(C)NC(N)=C(C#N)C1c1ccccc1[N+](=O)[O-]` (stereo not given), the Activity is 16.1% in assay [1]; 71.11% in assay [2]; 42.6% in assay [3]; 98.8% in assay [4]; 1.6% in assay [5].

As for `COCCOC(=O)C1=C(C)NC(C)=C(C(=O)OC(C)C)C1c1cccc([N+](=O)[O-])c1` (stereo not given) [NIMODIPINE], the Activity was 45.5% in assay [1]; 75% in assay [2]; 35.9% in assay [3]; 75.4% in assay [4]; 36.03% in assay [5].
